# From ChEMBL document CHEMBL1151718, “Design, synthesis, and biological characterization of a caspase 3/7 selective isatin labeled with 2-[18F]fluoroethylazide” (J Med Chem, 2008)
# The source made the active and inactive calls. No cut-off for these calls is given here.
# Experiments:
# [1] = Chemical stability assessed as half life; assay type: physicochemical
# [2] = Increase in drug uptake in mouse RIF1 cells after 60 mins relative to control; assay type: ADME, cell-based; conditions: rif-1, 1 h
# Procedure, shortened: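 RIF-1 murine fibrosarcoma cells, plated in triplicate 2–3 days ahead, were exposed to CDDP at 100 µM or to vehicle (0.1% DMSO) for 48 h. About 10 µCi/well of the 18F tracer was then taken up for 60 min at 37 °C. Cells were collected, washed, resuspended in PBS and gamma-counted. Decay-corrected counts/min were normalised to mg protein (BCA), and the treated level was compared with the untreated one.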
# Liver = test: Metabolic stability […] mouse liver assessed as ratio of peak to total radioactivity present on chromatogram at 3.7 MBq, iv after 2 mins; assay type: ADME, organism-based; conditions: in vivo
# Procedure, shortened: (§1)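 [¹⁸F]15 (7.4 MBq) injected iv into non-tumor-bearing C3H/hej mice. Plasma and liver were snap-frozen, extracted with ice-cold acetonitrile (liver homogenized), centrifuged and dried. Extracts were analyzed by reverse-phase C18 radio-HPLC (ammonium formate/methanol:acetonitrile gradient). Percent parent = parent peak relative to total chromatogram radioactivity. Plasma: average of 3 studies per time point; liver: individual results from two samples.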
# Plasma [3] = test: Metabolic stability in […] mouse plasma assessed as ratio of peak to total radioactivity present on chromatogram at 3.7 MBq, iv after 2 mins; assay type: ADME, organism-based, RIF-1; conditions: in vivo, in the assay text read “7.4 MBq” for “3.7 MBq”; procedure, shortened: as §1
# Plasma [4] = test: Metabolic stability in […] mouse plasma assessed as ratio of peak to total radioactivity present on chromatogram at 3.7 MBq, iv after 15 mins; assay type: ADME, organism-based; conditions: in vivo, 0.25 h; procedure, shortened: as §1
# [5] = Metabolic stability in mouse liver S9 fraction at pH 7.4; assay type: ADME, subcellular; conditions: s9, pH 7.4
# Procedure, shortened: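 Mouse liver homogenized in 50 mM Tris–150 mM KCl–HCl pH 7.4 and spun at 10000g for 30 min to give S9. Compound (10 µL of 10 mM stock) was incubated with S9 (20 µL of 33.26 mg/mL) and 0.5 mM NADPH in Tris-HCl pH 7.4 (1 mL total), 60 min at 37 °C in air. Stopped with ice-cold acetonitrile and analyzed by gradient reverse-phase HPLC.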
# Caspase-3 (Mus musculus) = target: T1, Caspase-3 (Mus musculus) (UniProt P70677); test: Inhibition of caspase 3 in mouse RIF1 cells assessed as disruption of cisplatin-stimulated PARP induction by Western blot; assay type: cell-based; conditions: RIF-1
# T1 sequence (whole entry): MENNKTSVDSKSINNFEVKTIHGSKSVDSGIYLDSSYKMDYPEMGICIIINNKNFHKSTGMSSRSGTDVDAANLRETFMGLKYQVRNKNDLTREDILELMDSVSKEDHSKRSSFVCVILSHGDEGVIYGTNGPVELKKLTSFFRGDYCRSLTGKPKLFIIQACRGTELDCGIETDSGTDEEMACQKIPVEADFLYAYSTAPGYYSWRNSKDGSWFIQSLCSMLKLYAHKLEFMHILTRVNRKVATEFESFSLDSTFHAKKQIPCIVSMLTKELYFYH
# Procedure, shortened: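 RIF-1 murine fibrosarcoma cells were pretreated 15 min with caspase inhibitors (Z-VAD-FMK 100 µM as control), then given cisplatin 100 µM for 48 h. Lysates were made in RIPA with protease/phosphatase inhibitors, and 30 µg protein was run on 4–12% SDS-PAGE and blotted to PVDF. Probed with anti-cleaved PARP (89 kDa fragment) and α-tubulin loading control, detected by ECL.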
# Caspase-3 = target: T2, Caspase-3 (Homo sapiens, UniProt P42574); test: Inhibition of human recombinant caspase 3 assessed as accumulation of 7-amino-4-methylcoumarin substrate
# T2 sequence (P42574 whole entry): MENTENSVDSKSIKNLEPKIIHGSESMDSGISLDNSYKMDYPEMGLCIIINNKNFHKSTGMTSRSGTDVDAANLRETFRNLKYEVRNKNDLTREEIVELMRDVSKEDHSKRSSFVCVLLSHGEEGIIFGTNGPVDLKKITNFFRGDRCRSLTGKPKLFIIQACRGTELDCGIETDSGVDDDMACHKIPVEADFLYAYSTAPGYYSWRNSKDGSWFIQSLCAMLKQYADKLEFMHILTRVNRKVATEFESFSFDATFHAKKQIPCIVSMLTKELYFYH
# Procedure, shortened: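 Substrates at 10 µM: Ac-DEVD-AMC (caspase 3), Ac-VEID-AMC (caspase 6), Ac-IETD-AMC (caspase 8), added after 10 min preincubation with inhibitor (5 pM–500 µM). Duplicates, two runs; EC50 by nonlinear regression.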
# Caspase-7 = target: T3, Caspase-7 (Homo sapiens, UniProt P55210); test: Inhibition of human recombinant caspase 7 assessed as accumulation of 7-amino-4-methylcoumarin substrate
# T3 sequence (P55210 whole entry): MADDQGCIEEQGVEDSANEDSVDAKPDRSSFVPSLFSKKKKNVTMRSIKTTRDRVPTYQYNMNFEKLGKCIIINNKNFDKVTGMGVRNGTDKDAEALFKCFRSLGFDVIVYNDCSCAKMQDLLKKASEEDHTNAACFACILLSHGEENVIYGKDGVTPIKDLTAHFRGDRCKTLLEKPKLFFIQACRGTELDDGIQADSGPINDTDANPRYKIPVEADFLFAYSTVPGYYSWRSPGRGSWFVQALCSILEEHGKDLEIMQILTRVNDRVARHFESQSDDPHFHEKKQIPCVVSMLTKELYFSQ
# Procedure, shortened: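 Isatin (5 pM–500 µM, 9 levels) preincubated 10 min, then Ac-DEVD-AMC (10 µM final) added for 30 min. 7-AMC fluorescence read at ex 355/em 460 nm against no-enzyme controls. EC50 by nonlinear regression; duplicates, two runs.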
# Caspase-8 = Caspase-8 (Homo sapiens, UniProt Q14790); test: Inhibition of human recombinant caspase 8 assessed as accumulation of 7-amino-4-methylcoumarin substrate
# Procedure, shortened: (§2)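 Substrates at 10 µM: Ac-DEVD-AMC (caspase 3), Ac-VEID-AMC (caspase 6), Ac-IETD-AMC (caspase 8), added after 10 min preincubation with inhibitor (5 pM–500 µM). 7-AMC read after 30 min at ex 355/em 460 nm. Duplicates, two runs; EC50 by nonlinear regression.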
# Caspase-6 = target: T4, Caspase-6 (Homo sapiens, UniProt P55212); test: Inhibition of human recombinant caspase 6 assessed as accumulation of 7-amino-4-methylcoumarin substrate; procedure, shortened: as §2
# T4 sequence (P55212 whole entry): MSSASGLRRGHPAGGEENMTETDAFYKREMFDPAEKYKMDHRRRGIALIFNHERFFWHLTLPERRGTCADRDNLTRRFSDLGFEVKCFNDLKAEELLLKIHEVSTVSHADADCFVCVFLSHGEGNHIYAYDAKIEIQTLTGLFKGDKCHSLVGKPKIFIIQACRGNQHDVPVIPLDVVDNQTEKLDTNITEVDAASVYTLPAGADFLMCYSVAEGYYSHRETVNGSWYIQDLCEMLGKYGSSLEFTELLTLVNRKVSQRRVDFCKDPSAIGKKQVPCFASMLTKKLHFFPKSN
# Caspase-1 = target: T5, Caspase-1 (Homo sapiens, UniProt P29466); test: Inhibition of human recombinant caspase 1 assessed as accumulation of 7-amino-4-methylcoumarin substrate
# T5 sequence (P29466 whole entry): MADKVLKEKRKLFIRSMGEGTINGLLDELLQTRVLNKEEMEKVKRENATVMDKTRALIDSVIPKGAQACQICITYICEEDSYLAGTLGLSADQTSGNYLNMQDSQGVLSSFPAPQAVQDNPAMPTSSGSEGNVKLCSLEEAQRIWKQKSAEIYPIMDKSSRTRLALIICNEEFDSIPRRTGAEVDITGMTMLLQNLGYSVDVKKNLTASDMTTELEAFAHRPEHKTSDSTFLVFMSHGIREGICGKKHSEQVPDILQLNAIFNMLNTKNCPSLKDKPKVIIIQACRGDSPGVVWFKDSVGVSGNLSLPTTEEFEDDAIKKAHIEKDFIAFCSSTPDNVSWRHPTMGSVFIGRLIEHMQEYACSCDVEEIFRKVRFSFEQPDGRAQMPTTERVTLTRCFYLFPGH
# Procedure, shortened: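 Recombinant human caspase 1 (0.5 units) at 37 °C in 100 mM HEPES pH 7.4, 0.1% CHAPS, 100 mM NaCl, 5 mM 2-mercaptoethanol, 2 mM EDTA, 10% sucrose, 5% DMSO final. Inhibitor (5 pM–500 µM, 9 concentrations) preincubated 10 min before adding 10 µM Ac-YVAD-AMC for 30 min. 7-AMC fluorescence read at ex 355/em 460 nm against no-enzyme controls. Duplicates, two runs; EC50 by nonlinear regression.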
# [6] = Lipophilicity, log P of the compound; assay type: physicochemical; conditions: octanol/water
# Chain of Caspase-8 (Q14790 217-374 limits assumed): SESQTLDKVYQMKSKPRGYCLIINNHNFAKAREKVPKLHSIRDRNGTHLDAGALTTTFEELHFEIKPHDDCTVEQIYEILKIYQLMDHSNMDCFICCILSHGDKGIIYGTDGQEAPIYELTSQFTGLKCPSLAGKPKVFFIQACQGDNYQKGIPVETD
# Chain of Caspase-8 (Q14790 385-479 limits assumed): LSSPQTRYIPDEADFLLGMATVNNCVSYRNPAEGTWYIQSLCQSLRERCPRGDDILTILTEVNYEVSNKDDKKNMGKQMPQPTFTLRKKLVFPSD
smiles,measurement,setting,value
O=C1C(=O)N(Cc2ccc([125I])cc2)c2ccc(S(=O)(=O)N3CCC[C@H]3COc3ccccc3)cc21,half-life,[1],59.9 days
O=C1C(=O)N(Cc2cn(CC[18F])nn2)c2ccc(S(=O)(=O)N3CCC[C@H]3COc3ccc(F)cc3F)cc21,fold change (FC),[2],1.5
same,Activity,Liver,35.7%
same,Activity,Plasma [3],86.1%
same,Activity,Plasma [4],61.3%
O=C1C(=O)N(Cc2ccc(F)cc2)c2ccc(S(=O)(=O)N3CCCC3)cc21,Stability,[5],Stable
O=C1C(=O)N(Cc2ccc(I)cc2)c2ccc(S(=O)(=O)N3CCC[C@H]3COc3ccccc3)cc21,Activity,Caspase-3 (Mus musculus),inactive
O=C1C(=O)N(Cc2ccc(F)cc2)c2ccc(S(=O)(=O)N3CCC[C@H]3COCc3cn(CCF)nn3)cc21,EC50,Caspase-3,12.6 nM
same,EC50,Caspase-7,18.3 nM
same,EC50,Caspase-8,> 5000 nM
same,EC50,Caspase-6,> 5000 nM
same,EC50,Caspase-1,> 5000 nM
O=C1C(=O)N(Cc2cn(CCF)nn2)c2ccc(S(=O)(=O)N3CCC[C@H]3COc3ccc(F)cc3F)cc21,logP,[6],1.61
O=C1C(=O)N(Cc2ccc(F)cc2)c2ccc(S(=O)(=O)N3CCC[C@H]3COC3CCOCC3)cc21,EC50,Caspase-3,10.7 nM
O=C1C(=O)N(Cc2ccc(F)cc2)c2ccc(S(=O)(=O)N3CCC[C@H]3COc3ccccc3)cc21,EC50,Caspase-3,50.5 nM
